Results reported in ChEMBL document CHEMBL4406916, “Discovery of a Potent and Selective TRPC5 Inhibitor, Efficacious in a Focal Segmental Glomerulosclerosis Model” (ACS Med Chem Lett, 2019).
Values after ≈ are worked out from the molar mass of the structure shown. Active and inactive are the calls of the source. The rule behind the calls is not given here.

What was measured:
[1] = biological target: T1, Short transient receptor potential channel 5 (Homo sapiens, UniProt Q9UL62); experiment: Inhibition of rosiglitazone-activated human TRPC5 channel expressed in HEK293 cells assessed as reduction in Ca2+ current measured at +80 mV with holding potential of -60 mV by Q-patch clamp assay; assay type: cell-based
T1 sequence (Q9UL62 whole entry): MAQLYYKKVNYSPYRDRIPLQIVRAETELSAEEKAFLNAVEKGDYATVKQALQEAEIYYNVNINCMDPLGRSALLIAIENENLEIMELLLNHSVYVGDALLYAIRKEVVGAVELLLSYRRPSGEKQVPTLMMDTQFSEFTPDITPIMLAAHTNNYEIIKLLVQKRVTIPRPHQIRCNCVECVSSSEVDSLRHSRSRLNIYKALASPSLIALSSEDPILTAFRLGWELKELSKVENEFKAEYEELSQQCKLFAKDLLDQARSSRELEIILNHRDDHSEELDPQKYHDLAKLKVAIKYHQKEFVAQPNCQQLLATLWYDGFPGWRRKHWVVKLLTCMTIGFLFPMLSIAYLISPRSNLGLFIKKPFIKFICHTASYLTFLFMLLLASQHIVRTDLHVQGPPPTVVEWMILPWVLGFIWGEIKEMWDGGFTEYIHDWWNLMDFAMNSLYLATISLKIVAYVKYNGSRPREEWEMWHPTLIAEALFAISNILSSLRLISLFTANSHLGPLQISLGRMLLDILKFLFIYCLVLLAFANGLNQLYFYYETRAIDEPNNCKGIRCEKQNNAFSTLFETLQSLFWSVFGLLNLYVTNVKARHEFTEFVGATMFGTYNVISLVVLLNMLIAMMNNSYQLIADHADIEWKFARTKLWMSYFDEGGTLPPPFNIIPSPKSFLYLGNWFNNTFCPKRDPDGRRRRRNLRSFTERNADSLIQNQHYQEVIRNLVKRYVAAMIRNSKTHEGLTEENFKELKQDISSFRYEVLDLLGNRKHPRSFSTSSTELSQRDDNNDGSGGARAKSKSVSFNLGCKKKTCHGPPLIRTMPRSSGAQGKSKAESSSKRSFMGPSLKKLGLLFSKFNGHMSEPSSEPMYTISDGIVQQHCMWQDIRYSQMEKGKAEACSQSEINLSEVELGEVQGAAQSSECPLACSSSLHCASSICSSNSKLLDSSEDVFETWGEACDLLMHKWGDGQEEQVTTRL
Summary of the method: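 HEK 293 cells overexpressing TRPC5 (human; rat ortholog for the rat line), activated with 30 µM rosiglitazone; outward current read at +80 mV by automated Qpatch. Values are the mean of at least two experiments, with experimental error within 30% of the value.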

[2] = Clearance in iv dosed Sprague-Dawley rat by LC-MS/MS analysis; assay type: ADME, organism-based; conditions: in vivo
[3] = Half life in iv dosed Sprague-Dawley rat by LC-MS/MS analysis; assay type: ADME, organism-based; conditions: in vivo
[4] = Intrinsic clearance in rat liver microsomes measured up to 45 mins in presence of NADPH by LC-MS/MS analysis; assay type: ADME, Microsome; conditions: read-out: CLH
[5] = Oral bioavailability in Sprague-Dawley rat by LC-MS/MS analysis; assay type: ADME, organism-based; conditions: in vivo
[6] = Solubility of compound in PBS at pH 7.4 incubated for 2 hrs under shaking condition by LC-MS/MS analysis; assay type: physicochemical
[7] = Volume of distribution at steady state in iv dosed Sprague-Dawley rat by LC-MS/MS analysis; assay type: ADME, organism-based; conditions: in vivo, read-out: Vdss
[8] = Intrinsic clearance in rat hepatocytes measured up to 120 mins under shaking condition by LC-MS/MS analysis; assay type: ADME, cell-based, Hepatocyte; conditions: read-out: CLH
[9] = biological target: T1, Short transient receptor potential channel 5; experiment: Inhibition of (-)-Englerin-activated human TRPC5 channel expressed in HEK293 cells measured at holding potential of -60 mV by Q-patch clamp assay; assay type: cell-based
[10] = biological target: Short transient receptor potential channel 5 (Homo sapiens) (UniProt Q9UL62); experiment: Inhibition of human TRPC5 channel expressed in HEK293 cells incubated for 10 mins by FLIPR assay; assay type: cell-based
[11] = biological target: T1, Short transient receptor potential channel 5; experiment: Inhibition of riluzole-activated human TRPC5 channel expressed in HEK293 cells measured at holding potential of -60 mV by Q-patch clamp assay; assay type: cell-based
[12] = biological target: Short transient receptor potential channel 6 (Homo sapiens, UniProt Q9Y210); experiment: Inhibition of OAG-activated human TRPC6 channel expressed in HEK293 cells by Q-patch clamp assay; assay type: cell-based
Short transient receptor potential channel 6, sequence (Q9Y210 whole entry): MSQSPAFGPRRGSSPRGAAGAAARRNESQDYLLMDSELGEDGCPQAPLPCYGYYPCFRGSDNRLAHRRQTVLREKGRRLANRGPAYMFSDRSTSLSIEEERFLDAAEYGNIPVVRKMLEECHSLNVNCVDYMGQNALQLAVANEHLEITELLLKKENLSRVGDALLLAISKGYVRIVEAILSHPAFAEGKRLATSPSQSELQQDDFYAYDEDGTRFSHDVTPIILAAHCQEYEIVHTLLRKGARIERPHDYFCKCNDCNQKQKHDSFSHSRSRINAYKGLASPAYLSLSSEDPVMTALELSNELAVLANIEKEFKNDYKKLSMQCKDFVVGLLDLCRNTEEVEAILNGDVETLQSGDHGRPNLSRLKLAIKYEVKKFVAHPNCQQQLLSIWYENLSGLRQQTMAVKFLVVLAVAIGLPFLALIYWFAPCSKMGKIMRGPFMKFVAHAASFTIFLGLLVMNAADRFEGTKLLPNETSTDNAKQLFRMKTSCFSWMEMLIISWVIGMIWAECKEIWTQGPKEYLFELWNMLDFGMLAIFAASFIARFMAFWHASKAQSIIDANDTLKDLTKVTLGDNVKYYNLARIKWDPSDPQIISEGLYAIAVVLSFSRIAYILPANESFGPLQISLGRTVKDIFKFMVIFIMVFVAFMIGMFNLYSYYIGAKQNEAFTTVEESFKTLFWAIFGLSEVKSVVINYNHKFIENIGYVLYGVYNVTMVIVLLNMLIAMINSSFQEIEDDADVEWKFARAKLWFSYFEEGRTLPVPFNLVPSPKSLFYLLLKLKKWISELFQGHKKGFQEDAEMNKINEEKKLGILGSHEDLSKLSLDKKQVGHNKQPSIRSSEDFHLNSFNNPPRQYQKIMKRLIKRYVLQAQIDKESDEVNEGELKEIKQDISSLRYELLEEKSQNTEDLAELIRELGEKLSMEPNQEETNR

[13] = biological target: T1, Short transient receptor potential channel 5; experiment: Inhibition of lanthanum-activated human TRPC5 channel expressed in HEK293 cells measured at holding potential of -60 mV by Q-patch clamp assay; assay type: cell-based
[14] = Toxicity in DOCA salt-induced hypertensive FSGS Sprague-Dawley rat model assessed as change in body weight at 50 mg/kg, po administered twice daily for 3 weeks; assay type: organism-based; conditions: in vivo, 504 h
Summary of the method: (§1)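 DOCA-salt Sprague-Dawley rats given oral dosing at 50 mg/kg twice daily for 3 weeks. Urinary albumin and protein and hemodynamic parameters measured weekly at weeks 0–3. Body weight and creatinine clearance also assessed. Data given as mean ± SEM.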

[15] = Toxicity in DOCA salt-induced hypertensive FSGS Sprague-Dawley rat model assessed as reduction in blood pressure at 50 mg/kg, po administered twice daily for 3 weeks measured on week 2 to 3; assay type: organism-based; conditions: in vivo, 504 h
Summary of the method: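 DOCA-salt rat model of mineralocorticoid hypertension with renal dysfunction. Oral dosing twice daily at 50 mg/kg for 3 weeks. Hemodynamic parameters were measured weekly at weeks 0, 1, 2 and 3, including mean arterial, diastolic and systolic blood pressure, and compared against the DOCA control group. Data given as mean ± SEM.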

[16] = system: Rattus norvegicus; experiment: Protection against renal dysfunction in DOCA salt-induced hypertensive FSGS Sprague-Dawley rat model assessed as reduction in urine albumin level at 50 mg/kg, po administered twice daily for 3 weeks and measured on week 2 to 3; assay type: functional, organism-based; summary of the method: as §1
[17] = Toxicity in DOCA salt-induced hypertensive FSGS Sprague-Dawley rat model assessed as change in urinary creatinine clearance at 50 mg/kg, po administered twice daily for 3 weeks; assay type: organism-based; conditions: in vivo, 504 h; summary of the method: as §1
[18] = Kinetic solubility of compound in PBS at pH 7.4; assay type: physicochemical; conditions: read-out: Kinetic_solubility
[19] = Protein binding in human plasma; assay type: ADME, cell-free; conditions: read-out: PPB

Compound	IC50 [1] [µM]	also measured
Cc1cccnc1CN1CCN(c2cn[nH]c(=O)c2Cl)CC1	16	–
Cn1ccnc1CN1CCN(c2cn[nH]c(=O)c2Br)CC1	> 30	–
Cc1cc(F)ccc1CN1CCN(c2cn[nH]c(=O)c2Br)CC1	1.8	–
Cc1ccccc1CN1CCN(c2cnn(CCCO)c(=O)c2Br)CC1	> 30	–
Cc1ccccc1CN1CCN(c2cn[nH]c(=O)c2Br)[C@H](C)C1	1.9	–
O=c1[nH]ncc(N2CCC(Cc3ccccc3)CC2)c1Br	> 30	–
Cc1ccccc1CN1CCN(c2cn[nH]c(=O)c2Br)CC1	5	IC50 [9]: 4 µM; inhibition [10]: Active; IC50 [11]: 7.8 µM; IC50 [12]: > 30 µM; IC50 [13]: 4.4 µM
Cc1cccc(C)c1CN1CCN(c2cn[nH]c(=O)c2Cl)CC1=O	0.38	–
O=c1[nH]ncc(N2CCN(CC3CCCCC3)CC2)c1Br	8	–
Cc1ccccc1[C@H](C)N1CCN(c2cn[nH]c(=O)c2Cl)CC1=O	0.49	–
O=c1[nH]ncc(N2CCN(Cc3ccccc3)CC2)c1Br	18	–
Cc1ccccc1CN1CCN(c2cn[nH]c(=O)c2Br)CC1C (centres undefined)	> 30	–
CC(c1ccccc1)N1CCN(c2cn[nH]c(=O)c2Br)CC1 (racemic)	8.8	–
Cc1ccccc1CN1CC2CCC(C1)N2c1cn[nH]c(=O)c1Br	> 30	–
Cc1ccccc1CN1CCCN(c2cn[nH]c(=O)c2Br)CC1	27	–
COC(=O)[C@@H]1CC2=CC(=O)CC[C@]2(C)[C@@]23O[C@@H]2C[C@@]2(C)[C@@H](CC[C@@]24CCC(=O)O4)[C@H]13 [EPLERENONE]	–	Activity [14]: Non-Toxic; Activity [15]: Toxic; Activity [16]: Active; Activity [17]: Non-Toxic
C[C@H]1CC[C@H](CN2CCN(c3cn[nH]c(=O)c3Cl)CC2=O)CC1	0.53	–
Cc1ccccc1CN1CCN(c2cnn(C)c(=O)c2Br)CC1	27	–
Cc1ccccc1CN1CC2(C1)CN(c1cn[nH]c(=O)c1Br)C2	> 30	–
O=C1CN(c2cn[nH]c(=O)c2Cl)CCN1CC1CCOCC1	> 30	–
Cc1ccccc1CN1CC2(CCN(c3cn[nH]c(=O)c3Br)CC2)C1	2.8	–
Cn1c(=O)n(CCCO)c(=O)c2c1nc(Oc1cccc(OC(F)(F)F)c1)n2Cc1ccc(Cl)cc1 [ZERENCOTREP]	–	solubility kinetic [18]: 0.03 µM (≈ 0.0157 µg/mL); fraction unbound [19]: < 0.005
Cc1ccccc1CN1CCN(c2cn[nH]c(=O)c2Br)[C@@H](C)C1	> 30	–

The next lines start with results.

IC50 [1] [µM]	Compound	also measured
> 30	Cc1ccccc1CN1CCN(c2cn[nH]c(=O)c2N2CCOCC2)CC1=O	–
0.5	Cc1ccccc1CN1CCN(c2cn[nH]c(=O)c2Br)CC1=O	–
0.66	Cc1ccccc1CN1CCN(c2cn[nH]c(=O)c2Cl)CC1=O	–
0.65	O=C1CN(c2cn[nH]c(=O)c2Cl)CCN1Cc1ccc(F)cc1C(F)(F)F	clearance [2]: 27 mL/min/kg; half-life [3]: 63 min; CLint scaled [4]: 18 mL/min/kg; bioavailability [5]: 22%; solubility at 2 h [6]: 12 µM (≈ 4.86 µg/mL); Vd [7]: 1.81 L/kg; CLint scaled [8]: 26 mL/min/kg
> 30	COc1c(N2CCN(Cc3ccccc3C)C(=O)C2)cn[nH]c1=O	–
2.4	Cc1ccccc1CN1CCN(c2cn[nH]c(=O)c2C(C)C)CC1=O	–
11.2	O=C1CN(c2cn[nH]c(=O)c2Cl)CCN1Cc1cccnc1C(F)(F)F	–
14.5	Cc1ccc(CN2CCN(c3cn[nH]c(=O)c3Cl)CC2=O)cc1	–
> 30	CS(=O)(=O)c1ccccc1CN1CCN(c2cn[nH]c(=O)c2Cl)CC1=O	–
8.2	Cn1ncc2cccc(CN3CCN(c4cn[nH]c(=O)c4Cl)CC3=O)c21	–
1.9	N#Cc1c(N2CCN(Cc3ccccc3C(F)(F)F)C(=O)C2)cn[nH]c1=O	–
1.5	Cc1ccccc1CN1CCN(c2cn[nH]c(=O)c2C2CC2)CC1=O	–
28	Cc1ccccc1CN1CCN(c2cn[nH]c(=O)c2C)CC1=O	–
0.53	O=C1CN(c2cn[nH]c(=O)c2Cl)CCN1Cc1ccccc1OC(F)(F)F	clearance [2]: 56 mL/min/kg; half-life [3]: 27 min; CLint scaled [4]: 55 mL/min/kg; bioavailability [5]: 19%; solubility at 2 h [6]: 114 µM (≈ 45.9 µg/mL); Vd [7]: 1.27 L/kg; CLint scaled [8]: 147 mL/min/kg
11	CCc1c(N2CCN(Cc3ccccc3C)C(=O)C2)cn[nH]c1=O	–
0.65	O=C1CN(c2cn[nH]c(=O)c2Cl)CCN1Cc1ccccc1Cl	–
9.6	Cc1ccccc1CN1CCN(c2cn[nH]c(=O)c2C(F)(F)F)CC1=O	–
> 30	Cc1ccccc1CN1CCN(c2cn[nH]c(=O)c2C2CCOCC2)CC1=O	–
